Experimental data published in ChEMBL document CHEMBL1140473, “Novel potent macrocyclic inhibitors of the hepatitis C virus NS3 protease: use of cyclopentane and cyclopentene P2-motifs” (Bioorg Med Chem, 2007).

Assays:
[1] = Inhibition of HCV 1a recombinant full length NS3/4A protease; design: species or system Hepatitis C virus subtype 1a
Procedure, shortened: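 Preincubated 30 min at room temperature, then started with 2 μM FRET substrate RET S1. Fluorescence (ex 355/em 500 nm) followed 20 min. IC50 by non-linear fit; Ki = IC50/(1+S/Km), assuming competitive inhibition.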

Hepatitis C virus = assay: Antiviral activity against HCV 1b replicon in Huh7 cells after 48 hrs; type: functional, organism-based, Hepacivirus hominis; details: genotype 1b, Huh-7, 48 h
Procedure, shortened: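 Huh-7 cells carrying a subgenomic genotype 1b replicon with firefly luciferase, kept under 0.5 mg/ml G418. Cells seeded at 1500 per well, dosed after 24 h with fivefold serial dilutions (DMSO ≤1% final), incubated 48 h, then lysed for luciferase read-out. EC50 is the concentration lowering luciferase signal 50% versus untreated control.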

[2] = Inhibition of human elastase
Cathepsin B = Cathepsin B (Homo sapiens, UniProt P07858); assay: Inhibition of human cathepsin B
[3] = Inhibition of human chymotrypsin

Row | SMILES | Ki [1] | EC50 (Hepatitis C virus) | Ki [2] | Ki (Cathepsin B) | Ki [3]
1 | COc1ccc2c(O[C@H]3CC4C(=O)N(NC(=O)OC(C)(C)C)CCCCCCC=C[C@@H]5C[C@@]5(C(=O)O)NC(=O)[C@@H]4C3)cc(-c3ccccc3)nc2c1 (stereo partly specified) | > 10000 nM | > 10000 nM | – | – | –
2 | COc1ccc2c(O[C@@H]3C[C@H]4C(=O)N[C@]5(C(=O)O)C[C@H]5/C=C\CCCCCN(N)C(=O)[C@@H]4C3)cc(-c3ccccc3)nc2c1 | 120 nM | > 10000 nM | – | – | –
3 | COc1ccc2c(O[C@@H]3C[C@H]4C(=O)N[C@]5(C(=O)O)C[C@H]5C=CCCCCN(C)C(=O)[C@@H]4C3)cc(-c3ccccc3)nc2c1 | 44 nM | 2200 nM | – | – | –
4 | COc1ccc2c(O[C@H]3C=C4C(=O)N(N)CCCCC/C=C\[C@@H]5C[C@@]5(C(=O)O)NC(=O)[C@@H]4C3)cc(-c3ccccc3)nc2c1 | 110 nM | 4500 nM | – | – | –
5 | COc1ccc2c(O[C@@H]3C[C@H]4C(=O)N[C@]5(C(=O)O)C[C@H]5/C=C\CCCCCN(NC(=O)OC(C)(C)C)C(=O)[C@@H]4C3)cc(-c3ccccc3)nc2c1 | 710 nM | > 10000 nM | – | – | –
6 | COc1ccc2c(O[C@@H]3C[C@H]4C(=O)N[C@]5(C(=O)O)C[C@H]5/C=C\CCCN(NC(=O)OC(C)(C)C)C(=O)[C@@H]4C3)cc(-c3ccccc3)nc2c1 | 130 nM | > 10000 nM | – | – | –
7 | COc1ccc2c(O[C@H]3C[C@H]4C(=O)NCCCCC=C[C@@H]5C[C@@]5(C(=O)O)NC(=O)[C@@H]4C3)cc(-c3ccccc3)nc2c1 | 260 nM | > 10000 nM | – | – | –
8 | COc1ccc2c(O[C@@H]3C[C@H]4C(=O)N[C@]5(C(=O)O)C[C@H]5C=CCCCCN(NC(=O)OC(C)(C)C)C(=O)[C@@H]4C3)cc(-c3ccccc3)nc2c1 | 31 nM | > 10000 nM | – | – | –
9 | COc1ccc2c(O[C@H]3CC4C(=O)N(N)CCCCCCC=C[C@@H]5C[C@@]5(C(=O)O)NC(=O)[C@@H]4C3)cc(-c3ccccc3)nc2c1 (stereo partly specified) | > 10000 nM | > 10000 nM | – | – | –

These reach a lower Ki [1]. Values come first.

Row | Ki [1] | EC50 (Hepatitis C virus) | Ki [2] | Ki (Cathepsin B) | Ki [3] | SMILES
10 | 0.07 nM | 530 nM | – | – | – | COc1ccc2c(O[C@@H]3C[C@H]4C(=O)N[C@]5(C(=O)NS(=O)(=O)C6CC6)C[C@H]5C=CCCCCN(NC(=O)OC(C)(C)C)C(=O)[C@@H]4C3)cc(-c3ccccc3)nc2c1
11 | 2.2 nM | 4400 nM | – | – | – | COc1ccc2c(O[C@H]3C[C@H]4C(=O)NCCCCC=C[C@@H]5C[C@@]5(C(=O)NS(=O)(=O)C5CC5)NC(=O)[C@@H]4C3)cc(-c3ccccc3)nc2c1
12 | 0.41 nM | 9.1 nM | > 5000 nM | 2200 nM | > 5000 nM | COc1ccc2c(O[C@@H]3C[C@H]4C(=O)N[C@]5(C(=O)NS(=O)(=O)C6CC6)C[C@H]5C=CCCCCN(C)C(=O)[C@@H]4C3)cc(-c3ccccc3)nc2c1
13 | 6 nM | 7600 nM | – | – | – | COc1ccc2c(O[C@@H]3C[C@H]4C(=O)N[C@]5(C(=O)O)C[C@H]5C=CCCCCN(N)C(=O)[C@@H]4C3)cc(-c3ccccc3)nc2c1
14 | 0.19 nM | 33 nM | – | – | – | COc1ccc2c(O[C@@H]3C[C@H]4C(=O)N[C@]5(C(=O)NS(=O)(=O)C6CC6)C[C@H]5C=CCCCCN(N)C(=O)[C@@H]4C3)cc(-c3ccccc3)nc2c1
